How the values were obtained:
Type in all cases: functional
[1] = tested on: SN12C; assay: Growth inhibition of human SN12C cells at 10 uM after 48 hrs by coulter counter method; details: read-out: GI
Outline: (§1)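 Single high-dose NCI 60-cell-line panel screen across nine tumor subpanels. Test solutions (0.2 mL) were added in duplicate to wells holding 1.8 mL of culture at 6 × 10⁴ cells/mL. Controls got PBS and DMSO at identical dilutions. Incubation was 48 h at 37 °C in humidified 5% CO₂. Cells were diluted 10-fold in saline, Coulter-counted and dilution-corrected. Results were expressed as percent growth inhibition versus control.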

[2] = tested on: SF-539; assay: Growth inhibition of human SF539 cells at 10 uM after 48 hrs by coulter counter method; details: SF-539, 48 h, read-out: GI; outline: as §1
[3] = tested on: NCI-H522; assay: Growth inhibition of human NCI-H522 cells at 10 uM after 48 hrs by coulter counter method; details: NCI-H522, 48 h, read-out: GI; outline: as §1
[4] = tested on: HL-60(TB); assay: Growth inhibition of human HL-60(TB) cells at 10 uM after 48 hrs by coulter counter method; details: HL-60, 48 h, read-out: GI
Outline: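 Part of the NCI 60-cell-line single-high-dose panel. Cells were seeded at 6 × 10⁴ cells/mL with test solution in duplicate wells, alongside PBS/DMSO controls at identical dilutions. Plates were held 48 h at 37 °C in a humidified 5% CO₂ incubator. Cells were then diluted 10-fold in saline and counted by Coulter counter, with counts corrected for dilution. Results are percent growth of treated cells, reported as GI %.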

[5] = tested on: A549; assay: Growth inhibition of human A549 cells at 10 uM after 48 hrs by coulter counter method; details: A549, 48 h, read-out: GI; outline: as §1
[6] = tested on: OVCAR-4; assay: Growth inhibition of human OVCAR4 cells at 10 uM after 48 hrs by coulter counter method; details: OVCAR-4, 48 h, read-out: GI; outline: as §1
[7] = tested on: SR; assay: Growth inhibition of human SR cells at 10 uM after 48 hrs by coulter counter method; details: read-out: GI; outline: as §1
[8] = tested on: 786-0; assay: Growth inhibition of human 786-0 cells at 10 uM after 48 hrs by coulter counter method; details: 786-0, 48 h, read-out: GI; outline: as §1
[9] = tested on: SF-268; assay: Growth inhibition of human SF268 cells at 10 uM after 48 hrs by coulter counter method; details: SF-268, 48 h, read-out: GI; outline: as §1
[10] = tested on: SK-MEL-2; assay: Growth inhibition of human SK-MEL-2 cells at 10 uM after 48 hrs by coulter counter method; details: SK-MEL-2, 48 h, read-out: GI; outline: as §1
[11] = tested on: SK-OV-3; assay: Growth inhibition of human SKOV3 cells at 10 uM after 48 hrs by coulter counter method; details: SK-OV-3, 48 h, read-out: GI; outline: as §1
[12] = tested on: U-251; assay: Growth inhibition of human U251 cells at 10 uM after 48 hrs by coulter counter method; details: U-251, 48 h, read-out: GI; outline: as §1
[13] = tested on: MOLT-4; assay: Growth inhibition of human MOLT4 cells at 10 uM after 48 hrs by coulter counter method; details: MOLT-4, 48 h, read-out: GI; outline: as §1
[14] = tested on: UO-31; assay: Growth inhibition of human UO31 cells at 10 uM after 48 hrs by coulter counter method; details: UO-31, 48 h, read-out: GI; outline: as §1
[15] = tested on: SK-MEL-28; assay: Growth inhibition of human SK-MEL-28 cells at 10 uM after 48 hrs by coulter counter method; details: SK-MEL-28, 48 h, read-out: GI; outline: as §1
[16] = tested on: T47D; assay: Growth inhibition of human T47D cells at 10 uM after 48 hrs by coulter counter method; details: read-out: GI; outline: as §1
[17] = tested on: CCRF-CEM; assay: Growth inhibition of human CCRF-CEM cells at 10 uM after 48 hrs by coulter counter method; details: read-out: GI; outline: as §1
[18] = Growth inhibition of human Hs 578T cells at 10 uM after 48 hrs by coulter counter method; details: read-out: GI; outline: as §1
[19] = tested on: KM12; assay: Growth inhibition of human KM12 cells at 10 uM after 48 hrs by coulter counter method; details: KM12, 48 h, read-out: GI; outline: as §1
[20] = tested on: M14; assay: Growth inhibition of human M14 cells at 10 uM after 48 hrs by coulter counter method; details: M14, 48 h, read-out: GI; outline: as §1
[21] = tested on: PC-3; assay: Growth inhibition of human PC3 cells at 10 uM after 48 hrs by coulter counter method; details: PC-3, 48 h, read-out: GI; outline: as §1
[22] = tested on: OVCAR-8; assay: Growth inhibition of human OVCAR8 cells at 10 uM after 48 hrs by coulter counter method; details: OVCAR-8, 48 h, read-out: GI; outline: as §1
[23] = tested on: MCF7; assay: Growth inhibition of human MCF7 cells at 10 uM after 48 hrs by coulter counter method; details: MCF7, 48 h, read-out: GI; outline: as §1
[24] = tested on: CAKI-1; assay: Growth inhibition of human Caki1 cells at 10 uM after 48 hrs by coulter counter method; details: CAKI-1, 48 h, read-out: GI; outline: as §1
[25] = tested on: NCI-H23; assay: Growth inhibition of human NCI-H23 cells at 10 uM after 48 hrs by coulter counter method; details: NCI-H23, 48 h, read-out: GI; outline: as §1
[26] = tested on: MDA-MB-468; assay: Growth inhibition of human MDA-MB-468 cells at 10 uM after 48 hrs by coulter counter method; details: MDA-MB-468, 48 h, read-out: GI; outline: as §1
[27] = tested on: NCI-H226; assay: Growth inhibition of human NCI-H226 cells at 10 uM after 48 hrs by coulter counter method; details: NCI-H226, 48 h, read-out: GI; outline: as §1
[28] = tested on: UACC-62; assay: Growth inhibition of human UACC62 cells at 10 uM after 48 hrs by coulter counter method; details: UACC-62, 48 h, read-out: GI; outline: as §1
[29] = tested on: MDA-MB-231; assay: Growth inhibition of human MDA-MB-231 cells at 10 uM after 48 hrs by coulter counter method; details: MDA-MB-231, 48 h, read-out: GI; outline: as §1
[30] = tested on: COLO 205; assay: Growth inhibition of human COLO205 cells at 10 uM after 48 hrs by coulter counter method; details: COLO 205, 48 h, read-out: GI; outline: as §1
[31] = tested on: K562; assay: Growth inhibition of human K562 cells at 10 uM after 48 hrs by coulter counter method; details: K562, 48 h, read-out: GI; outline: as §1
[32] = tested on: HCT-116; assay: Growth inhibition of human HCT116 cells at 10 uM after 48 hrs by coulter counter method; details: HCT-116, 48 h, read-out: GI; outline: as §1
[33] = tested on: IGROV-1; assay: Growth inhibition of human IGROV1 cells at 10 uM after 48 hrs by coulter counter method; details: IGROV-1, 48 h, read-out: GI; outline: as §1
[34] = tested on: SNB-75; assay: Growth inhibition of human SNB75 cells at 10 uM after 48 hrs by coulter counter method; details: SNB-75, 48 h, read-out: GI; outline: as §1
[35] = tested on: HOP-92; assay: Growth inhibition of human HOP92 cells at 10 uM after 48 hrs by coulter counter method; details: HOP-92, 48 h, read-out: GI; outline: as §1

Row | SMILES | inhibition of growth at 10 µM [1] [%] | inhibition of growth at 10 µM [2] [%] | inhibition of growth at 10 µM [3] [%] | inhibition of growth at 10 µM [4] [%] | inhibition of growth at 10 µM [6] [%] | inhibition of growth at 10 µM [7] [%] | inhibition of growth at 10 µM [8] [%] | inhibition of growth at 10 µM [9] [%] | inhibition of growth at 10 µM [10] [%] | inhibition of growth at 10 µM [11] [%] | inhibition of growth at 10 µM [12] [%] | inhibition of growth at 10 µM [13] [%] | inhibition of growth at 10 µM [14] [%] | inhibition of growth at 10 µM [15] [%] | inhibition of growth at 10 µM [16] [%] | inhibition of growth at 10 µM [18] [%] | inhibition of growth at 10 µM [19] [%] | inhibition of growth at 10 µM [20] [%] | inhibition of growth at 10 µM [21] [%] | inhibition of growth at 10 µM [22] [%] | also measured
1 | COc1ccc(-n2c(SC)nc3ccccc3c2=O)cc1 | 30 | 30 | 30 | 30 | 30 | 30 | 30 | 30 | 30 | 30 | 30 | 30 | 30 | 30 | 30 | 30 | 30 | 30 | 30 | 30 | inhibition of growth at 10 µM [5]: 30%; inhibition of growth at 10 µM [17]: 30%; inhibition of growth at 10 µM [23]: 30%; inhibition of growth at 10 µM [24]: 30%; inhibition of growth at 10 µM [25]: 30%; inhibition of growth at 10 µM [26]: 30%; inhibition of growth at 10 µM [27]: 30%; inhibition of growth at 10 µM [28]: 30%; inhibition of growth at 10 µM [29]: 30%; inhibition of growth at 10 µM [30]: 30%; inhibition of growth at 10 µM [31]: 30.1%; inhibition of growth at 10 µM [32]: 30%; inhibition of growth at 10 µM [33]: 30%; inhibition of growth at 10 µM [34]: 30%
2 | COc1ccc(C(=O)CSc2nc3ccccc3c(=O)n2-c2ccc(Cl)cc2)cc1 | 30 | 48.6 | < 30 | 30 | 53.5 | 30 | 41.3 | 48.8 | 34.2 | 44.7 | 65.1 | 30 | 37.2 | 37.3 | 30 | 30 | 30 | 38.4 | 30 | 76.2 | inhibition of growth at 10 µM [23]: 30%; inhibition of growth at 10 µM [25]: 30%; inhibition of growth at 10 µM [26]: 35.4%; inhibition of growth at 10 µM [27]: 30%; inhibition of growth at 10 µM [28]: 42.2%; inhibition of growth at 10 µM [29]: 40.9%; inhibition of growth at 10 µM [30]: 48.9%; inhibition of growth at 10 µM [32]: 30%; inhibition of growth at 10 µM [33]: 48.9%; inhibition of growth at 10 µM [34]: 71.1%
3 | COc1ccc(C(=O)CSc2nc3ccccc3c(=O)n2-c2ccc(OC)cc2)cc1 | 30 | 30 | < 30 | 43 | 30 | 34.9 | 30 | 30 | 30 | 30 | 30 | 49.4 | 30.3 | 30 | 30 | 30 | 30 | 30 | 30 | 30 | inhibition of growth at 10 µM [35]: 30%; inhibition of growth at 10 µM [5]: 30.8%; inhibition of growth at 10 µM [17]: 70.3%; inhibition of growth at 10 µM [23]: 30%; inhibition of growth at 10 µM [25]: 30%; inhibition of growth at 10 µM [26]: 30.8%; inhibition of growth at 10 µM [27]: 30%; inhibition of growth at 10 µM [28]: 30%; inhibition of growth at 10 µM [29]: 30%; inhibition of growth at 10 µM [30]: 30%; inhibition of growth at 10 µM [32]: 30%; inhibition of growth at 10 µM [33]: 30%; inhibition of growth at 10 µM [34]: 30%
4 | CCn1c(SC)nc2ccccc2c1=O | 30 | 30 | 30 | 34.8 | 30 | 30 | 30 | 30 | 30 | 30 | 30 | 30 | 30 | 30 | 30 | 30 | 30 | 30 | 30 | 30 | inhibition of growth at 10 µM [35]: 60.8%; inhibition of growth at 10 µM [5]: 30%; inhibition of growth at 10 µM [17]: 49.5%; inhibition of growth at 10 µM [23]: 30%; inhibition of growth at 10 µM [24]: 42.9%; inhibition of growth at 10 µM [25]: 30%; inhibition of growth at 10 µM [26]: 30%; inhibition of growth at 10 µM [27]: 30%; inhibition of growth at 10 µM [28]: 30%; inhibition of growth at 10 µM [29]: 30%; inhibition of growth at 10 µM [30]: 30%; inhibition of growth at 10 µM [31]: 30%; inhibition of growth at 10 µM [32]: 30%; inhibition of growth at 10 µM [33]: 30%; inhibition of growth at 10 µM [34]: 30%
5 | O=c1c2ccccc2nc(Nc2nnc(-c3ccc(Cl)cc3)s2)n1-c1ccccc1 | 30 | 30 | 31.9 | 30 | 30 | 30 | 30 | 30 | 30 | 30 | 30 | 30 | 30 | 30 | 30 | 30 | 30 | 30 | 30 | 30 | inhibition of growth at 10 µM [35]: 30%; inhibition of growth at 10 µM [5]: 30%; inhibition of growth at 10 µM [17]: 30%; inhibition of growth at 10 µM [23]: 30%; inhibition of growth at 10 µM [24]: 30%; inhibition of growth at 10 µM [25]: 30%; inhibition of growth at 10 µM [26]: 30%; inhibition of growth at 10 µM [27]: 30%; inhibition of growth at 10 µM [28]: 30%; inhibition of growth at 10 µM [29]: 30%; inhibition of growth at 10 µM [30]: 30%; inhibition of growth at 10 µM [31]: 30%; inhibition of growth at 10 µM [32]: 30%; inhibition of growth at 10 µM [33]: 65.9%; inhibition of growth at 10 µM [34]: 30%

— ChEMBL document CHEMBL1629431, “Synthesis and antitumor activity of some 2, 3-disubstituted quinazolin-4(3H)-ones and 4, 6- disubstituted- 1, 2, 3, 4-tetrahydroquinazolin-2H-ones” (2010)
